Consider 24 compounds from ChEMBL document CHEMBL1821598, “Synthesis, structure-activity relationship and biological evaluation of anticancer activity for novel N-substituted sophoridinic acid derivatives” (Bioorg Med Chem Lett, 2011).

In brackets after ≈: the same amount, converted by molar mass. Activity calls are given as the source filed them. No cut-off for these calls is given here.

In assay [1] the test system is HepG2. Nature of the assay: Inhibition of cell proliferation of human HepG2 cells at 30 ug/mL after 48 hrs by Sulforhodamine B assay. The format is functional. The settings on record: HepG2, 48 h. Put shortly:
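HepG2 cells exposed to test compounds at 30 μg/mL for 48 h. HCPT at 30 μg/mL was the positive control. Proliferation was read by SRB and reported as % inhibition. Values are mean ± SD of three separate experiments.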
For orientation: Sulforhodamine B stains cellular protein and so reports cell mass.

Assay [2] has as its target T1, DNA topoisomerase 1 (Homo sapiens) (UniProt P11387).
T1 sequence (whole entry): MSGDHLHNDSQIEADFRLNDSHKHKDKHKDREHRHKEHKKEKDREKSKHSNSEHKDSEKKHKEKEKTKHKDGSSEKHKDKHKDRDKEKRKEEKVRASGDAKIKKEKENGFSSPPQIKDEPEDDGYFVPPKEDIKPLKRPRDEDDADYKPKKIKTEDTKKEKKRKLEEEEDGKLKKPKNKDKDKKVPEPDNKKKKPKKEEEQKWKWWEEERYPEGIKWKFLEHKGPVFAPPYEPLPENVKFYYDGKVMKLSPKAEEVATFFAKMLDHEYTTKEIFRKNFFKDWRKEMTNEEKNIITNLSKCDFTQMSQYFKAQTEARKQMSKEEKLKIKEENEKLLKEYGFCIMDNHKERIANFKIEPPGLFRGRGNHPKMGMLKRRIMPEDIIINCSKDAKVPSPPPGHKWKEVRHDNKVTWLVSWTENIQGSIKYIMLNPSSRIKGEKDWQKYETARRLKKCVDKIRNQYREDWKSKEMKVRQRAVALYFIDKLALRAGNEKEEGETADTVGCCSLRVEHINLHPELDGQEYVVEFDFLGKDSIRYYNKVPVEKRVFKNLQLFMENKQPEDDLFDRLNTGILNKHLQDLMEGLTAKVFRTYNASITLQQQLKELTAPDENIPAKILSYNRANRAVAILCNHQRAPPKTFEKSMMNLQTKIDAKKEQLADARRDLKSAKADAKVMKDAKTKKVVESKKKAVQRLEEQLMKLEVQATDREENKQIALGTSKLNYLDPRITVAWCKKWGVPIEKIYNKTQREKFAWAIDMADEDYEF
Nature of the assay: Inhibition of DNA topoisomerase 1 using DNA substrate after 0.5 hrs by gel electrophoresis. Put shortly: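 Run over a range of concentrations, with HCPT as positive control.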

Assay [3] relates to HepG2. Put plainly: Cytotoxicity against human HepG2 cells after 48 hrs by Sulforhodamine B assay. The class given is functional, cell-based. The settings on record: for IC50: HepG2, 48 h. Put shortly: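 HepG2 cells treated at a series of concentrations for 48 h. Cell death was read by sulforhodamine B staining.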
The subject of the next assay is MCF7. Nature of the assay: Inhibition of cell proliferation of human MCF7 cells at 30 ug/mL after 48 hrs by Sulforhodamine B assay. The format is functional. The settings on record: MCF7, 48 h. Summed up:
(§1)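 Human tumor cell lines were treated at 30 μg/mL for 48 h. Antiproliferative activity was measured by SRB assay.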

Assay [4] relates to HepG2. Put plainly: Induction of apoptosis in human HepG2 cells assessed as disappearance of nuclear membrane and appearance of apoptotic body at 20 ug/mL after 48 hrs by microscopy relative to control. The class given is functional, cell-based. Summed up: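 HepG2 cells untreated or treated at 20 μg/mL for 48 h. Cells were harvested onto slides and examined by microscopy for apoptotic morphology.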

The test system of assay [5] is HepG2. Put plainly: Cell cycle arrest in human HepG2 cells assessed as accumulation at S phase at 20 ug/mL after 12 hrs by flow cytometry (Rvb= 25.4%). The format is functional. Put shortly: (§2)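 HepG2 cells incubated with or without compound at 20 μg/mL for 4, 12 or 24 h. Cell cycle distribution (G0/G1, S, G2/M) was read from DNA content by flow cytometry. Untreated cells served as control.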
(A flow cytometer gives signals particle by particle.)

Assay [6] relates to HepG2. Put plainly: Cell cycle arrest in human HepG2 cells assessed as accumulation at G2/M phase at 20 ug/mL after 12 hrs by flow cytometry (Rvb= 11.5%). The class given is functional. Summed up:
as §2

Assay [7] deals with HepG2. Nature of the assay: Cell cycle arrest in human HepG2 cells assessed as accumulation at G0/G1 phase at 20 ug/mL after 12 hrs by flow cytometry (Rvb= 63.1%). The class given is functional. Put shortly: as §2
Assay [8] deals with HepG2. Nature of the assay: Cell cycle arrest in human HepG2 cells assessed as accumulation at G0/G1 phase at 20 ug/mL after 4 hrs by flow cytometry (Rvb= 63.1%). The format is functional. Summed up:
as §2

In assay [9] the test system is HepG2. Nature of the assay: Cell cycle arrest in human HepG2 cells assessed as accumulation at S phase at 20 ug/mL after 4 hrs by flow cytometry (Rvb= 25.4%). The class given is functional. Put shortly: as §2
Assay [10] is described as follows: Inhibition of cell proliferation of human […] cells at 30 ug/mL after 48 hrs by Sulforhodamine B assay. The class given is functional. Summed up:
as §1

A further assay concerns A549. Nature of the assay: Inhibition of cell proliferation of human A549 cells at 30 ug/mL after 48 hrs by Sulforhodamine B assay. The format is functional. The settings on record: A549, 48 h. Summed up: as §1
Assay [11] deals with HepG2. Put plainly: Cell cycle arrest in human HepG2 cells assessed as accumulation at G2/M phase at 20 ug/mL after 24 hrs by flow cytometry (Rvb= 11.5%). The format is functional. Summed up: as §2
The subject of assay [12] is HepG2. Put plainly: Cell cycle arrest in human HepG2 cells assessed as accumulation at G2/M phase at 20 ug/mL after 4 hrs by flow cytometry (Rvb= 11.5%). The format is functional. Summed up:
as §2

The test system of assay [13] is HepG2. Put plainly: Cell cycle arrest in human HepG2 cells assessed as accumulation at G0/G1 phase at 20 ug/mL after 24 hrs by flow cytometry (Rvb= 63.1%). The class given is functional. Summed up:
as §2

Assay [14] has as its system HepG2. Put plainly: Cell cycle arrest in human HepG2 cells assessed as accumulation at S phase at 20 ug/mL after 24 hrs by flow cytometry (Rvb= 25.4%). The format is functional. Put shortly: as §2

Take `O=C(O)CCC[C@H]1[C@H]2CCCN3CCC[C@@H](CN1C(=O)c1cccc([N+](=O)[O-])c1)[C@@H]23`: in the assay with HepG2 [1], the inhibition at 30 µg/mL was below 5%.
In the assay with HepG2 [1], `O=C1CCC[C@@H]2[C@H]3CCCN4CCC[C@H](CN12)[C@@H]34` [SOPHORIDINE] displayed an inhibition at 30 µg/mL of 13.8%. For the same compound, in assay [2], the inhibition result is “Active”.
In turn, `Cc1c(C(=O)N2C[C@@H]3CCCN4CCC[C@@H]([C@H]34)[C@@H]2CCCC(=O)O)cccc1[N+](=O)[O-]` displayed an inhibition at 30 µg/mL with HepG2 [1] of 8.9%.
Same read-out and setting: in the case of `CC(Br)C(=O)N1C[C@@H]2CCCN3CCC[C@@H]([C@H]23)[C@@H]1CCCC(=O)O` (stereo partly drawn) it was 15.6%; in that of `Cc1ccc(C(=O)N2C[C@@H]3CCCN4CCC[C@@H]([C@H]34)[C@@H]2CCCC(=O)O)cc1`, 8.5%.
In the assay with HepG2 [1], `O=C(O)CCC[C@H]1[C@H]2CCCN3CCC[C@@H](CN1C(=O)c1ccc(F)cc1)[C@@H]23` showed an inhibition at 30 µg/mL below 5%.
`COc1cc(C(=O)N2C[C@@H]3CCCN4CCC[C@@H]([C@H]34)[C@@H]2CCCC(=O)O)cc(OC)c1OC` returned an inhibition at 30 µg/mL with HepG2 [1] of 11.8%.
The same measure, in the same setting: in the case of `CCOC(=O)N1C[C@@H]2CCCN3CCC[C@@H]([C@H]23)[C@@H]1CCCC(=O)O` it was 19.9%.
With `CC(C)(C)C(=O)N1C[C@@H]2CCCN3CCC[C@@H]([C@H]23)[C@@H]1CCCC(=O)O`, in the assay with HepG2 [3], the inhibition result is “Dose-dependent effect” and the IC50 came out at 43.6 µg/mL (≈ 124 µM). For the same compound, in the assay on HepG2 [1], testing at 30 µg/mL gave an inhibition of 41.1%.
With `O=C(O)CCC[C@H]1[C@H]2CCCN3CCC[C@@H](CN1C(=O)c1ccccc1)[C@@H]23`, in the assay on HepG2 [1], the inhibition at 30 µg/mL was below 5%.
Regarding `O=C(O)CCC[C@H]1[C@H]2CCCN3CCC[C@@H](CN1C(=O)OCc1ccccc1)[C@@H]23`, the inhibition at 30 µg/mL in the assay on HepG2 [1] was 8.4%.
On to `COc1ccc(C(=O)N2C[C@@H]3CCCN4CCC[C@@H]([C@H]34)[C@@H]2CCCC(=O)O)cc1[N+](=O)[O-]`, for which the inhibition at 30 µg/mL in the assay on HepG2 [1] was below 5%.
Turning to `Cc1ccc(S(=O)(=O)N2C[C@@H]3CCCN4CCC[C@@H]([C@H]34)[C@@H]2CCCC(=O)O)cc1`, the inhibition at 30 µg/mL in the assay on HepG2 [1] is 13.4%.
`O=C(O)CCC[C@H]1[C@H]2CCCN3CCC[C@@H](CN1C(=O)CBr)[C@@H]23`: the inhibition at 30 µg/mL is 73.3% with MCF7, 88% in the assay with HepG2 [1], 68% in assay [10] and 40% with A549. Further, in the assay with HepG2 [3], the inhibition result was “Dose-dependent effect”. In the assay with HepG2 [3], this compound returned an IC50 of 15.4 µg/mL (≈ 39.8 µM). The outcome with HepG2 [4] was Active. The Activity worked out at 38.3% in the assay with HepG2 [5]; 7.88% in the assay on HepG2 [6]; 53.8% with HepG2 [7]; 50.4% with HepG2 [8]; 40.2% with HepG2 [9]; 10.4% with HepG2 [11]. Moreover, the results for the Activity in the assay with HepG2 [12], in the assay with HepG2 [13] and with HepG2 [14] were 9.43%, 47.7% and 41.8%, respectively. In addition, in [2], the inhibition entry was “Active”.
In the assay on HepG2 [1], `COC(=O)N1C[C@@H]2CCCN3CCC[C@@H]([C@H]23)[C@@H]1CCCC(=O)O` registered an inhibition at 30 µg/mL of 7.8%.
Consider `O=C(O)CCC[C@H]1[C@H]2CCCN3CCC[C@@H](CN1S(=O)(=O)c1ccccc1)[C@@H]23`, for which the inhibition at 30 µg/mL with HepG2 [1] was below 5%.
Still for that read-out and setting: in the case of `Cc1ccc(CN2C[C@@H]3CCCN4CCC[C@@H]([C@H]34)[C@@H]2CCCC(=O)O)cc1` it was below 5%; in that of `O=C(O)CCC[C@H]1[C@H]2CCCN3CCC[C@@H](CN1C(=O)c1ccc(F)c([N+](=O)[O-])c1)[C@@H]23`, 7.7%; in that of `O=C(O)CCC[C@@H]1NC[C@@H]2CCCN3CCC[C@H]1[C@H]23` [SOPHORIDINIC ACID], 10.3%.
On the same count and under the same terms, the same measure for `CC[C@@]1(O)C(=O)OCc2c1cc1n(c2=O)Cc2cc3cc(O)ccc3nc2-1` [HYDROXYCAMPTOTHECIN]: 92%; for `CC(=O)N1C[C@@H]2CCCN3CCC[C@@H]([C@H]23)[C@@H]1CCCC(=O)O`: 11.2%; for `O=C(O)CCC[C@H]1[C@H]2CCCN3CCC[C@@H](CN1C(=O)c1ccc4c(c1)OCO4)[C@@H]23`: 11.4%.
On the same count and under the same terms, in the case of `COc1ccc(C(=O)N2C[C@@H]3CCCN4CCC[C@@H]([C@H]34)[C@@H]2CCCC(=O)O)cc1` it was below 5%; in that of `COc1ccc(CN2C[C@@H]3CCCN4CCC[C@@H]([C@H]34)[C@@H]2CCCC(=O)O)cc1`, below 5%.

For orientation: inhibition means the relative decrease from the control value, in per cent. What is called IC50 is the concentration that inhibits the measured activity by half. Low values mean higher potency, high ones lower potency.
